The source of these data is ChEMBL document CHEMBL2069303, “Stellettin A induces endoplasmic reticulum stress in murine B16 melanoma cells” (J Nat Prod, 2012).

The subject of experiment [1] is B16-F10. Briefly: Selectivity ratio of IC50 for mouse Melan-a cells to IC50 for mouse B16F10 cells. It is filed as functional.
Experiment [2] relates to B16-F10. Briefly: Induction of endoplasmic reticulum stress in C57BL/6J mouse B16F10 cells assessed as immature TRP1 level at 0.6 ug/mL incubated for 12 to 24 hrs measured 1 hr post endoglycosidase H-treatment by immunoblot analysis. It is filed as functional, cell-based. An outline of the steps:
(§1)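 Lysates of treated B16F10 cells were prepared in RIPA buffer. Protein (10 μg) was digested with 100 units endoglycosidase H or peptide N-glycosidase F at 37 °C for 1 h, then immunoblotted for TRP-1 to separate EndoH-sensitive and EndoH-resistant glycoforms.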

Experiment [3] relates to B16-F10. The experiment in a line: Induction of endoplasmic reticulum stress in C57BL/6J mouse B16F10 cells assessed as upregulation of HSC70 level at 0.625 ug/mL after 24 hrs by immunoblot analysis. It is filed as functional, cell-based. An outline of the steps:
(§2)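 Treated B16F10 cells were PBS-washed and lysed in 50 mM Tris-Cl, 150 mM NaCl, 0.2% Triton X-100, aprotinin and PMSF, then spun at 4 °C. Protein was equalised by BCA. Lysates were run on 10% SDS-PAGE, transferred to PVDF, blocked with 2% gelatin and probed with specific primary antibodies (TRP-1 blots: 0–0.625 μg/mL for 24 h).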

The subject of experiment [4] is B16-F10. Briefly: Induction of endoplasmic reticulum stress in C57BL/6J mouse B16F10 cells assessed as upregulation of GRP78 level after 24 hrs by immunofluorescence staining method. In kind it is functional, cell-based. An outline of the steps: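 B16F10 cells (20 000/mL) on gelatinized coverslips were treated with 0, 0.31, 0.625, 1.25 or 2.5 μg/mL for 24 h. Fixed in 4% paraformaldehyde and immunostained for GRP78, with Alexa-594-conjugated secondary IgG. DAPI counterstain; confocal imaging.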

The subject of experiment [5] is B16-F10. The experiment in a line: Cytotoxicity against C57BL/6J mouse B16F10 cells after 24 hrs by SRB assay. It is filed as functional, cell-based. The following applies: B16-F10, 24 h. An outline of the steps:
(§3)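 B16F10 and TM3 cells in 96-well plates were exposed to serial dilutions (0.08–5 μg/mL) for 24 or 48 h. Proteins were fixed with 50% TCA, stained with 0.4% SRB in 1% acetic acid, rinsed with 1% acetic acid, and the dye was dissolved in 10 mM Tris base (pH 10.5). Absorbance was read at 570 nm. Triplicates in at least three separate experiments; IC50 from concentration–response.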

Experiment [6] has as its system B16-F10. Briefly: Induction of endoplasmic reticulum stress in C57BL/6J mouse B16F10 cells assessed as upregulation of HSC70 level at 0.625 ug/mL after 12 hrs by immunoblot analysis. It is filed as functional, cell-based. An outline of the steps:
as §2

Experiment [7] has as its system B16-F10. Briefly: Induction of apoptosis in C57BL/6J mouse B16F10 cells assessed as Bcl2 activation at 0.6 ug/mL up to 48 hrs by immunoblot analysis. It is filed as functional, cell-based.
Experiment [8] in a line: Cytotoxicity against mouse TM3 cells after 48 hrs by SRB assay. The following applies: TM3, 48 h. It is filed as functional, cell-based. An outline of the steps: as §3
Experiment [9] concerns B16-F10. Briefly: Induction of endoplasmic reticulum stress in C57BL/6J mouse B16F10 cells assessed as upregulation of GRP78 level at 0.625 ug/mL after 24 hrs by immunoblot analysis. It is filed as functional, cell-based. An outline of the steps:
as §2

Experiment [10] deals with HT-29. The experiment in a line: Selectivity ratio of IC50 for human HT-29 cells to IC50 for mouse TM3 cells. It is filed as functional.
In experiment [11] the test system is HaCaT. The experiment in a line: Selectivity ratio of IC50 for human HaCaT cells to IC50 for mouse TM3 cells. In kind it is functional.
The subject of experiment [12] is B16-F10. Briefly: Induction of endoplasmic reticulum stress in C57BL/6J mouse B16F10 cells assessed as abnormally glycosylated TRP1 level at 0.6 ug/mL incubated for 12 hrs measured 1 hr post peptide N-glycosidase F-treatment by immunoblot analysis. It is filed as functional, cell-based. An outline of the steps: as §1
A short description of experiment [13]: Selectivity ratio of IC50 for mouse Melan-a cells to IC50 for mouse TM3 cells. It is filed as functional.
The test system of experiment [14] is B16-F10. Briefly: Decrease in TRP1 level in C57BL/6J mouse B16F10 cells assessed as depigmentation after 48 hrs. In kind it is functional, cell-based.
The subject of experiment [15] is B16-F10. Briefly: Induction of autophagy in C57BL/6J mouse B16F10 cells assessed as LC3-TYR colocalization at 0.625 to 2.5 ug/mL after 24 hrs by fluorescence microscopy. In kind it is functional, cell-based. An outline of the steps: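 B16F10 cells on sterile coverslips were exposed to 0, 0.625, 1.25 or 2.5 μg/mL for 24 h, PBS-washed and paraformaldehyde-fixed. They were co-stained with anti-tyrosinase and anti-LC3, then AlexaFluor-488/594 secondary IgG. DAPI counterstain. Confocal microscopy used to score yellow overlap.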

For experiment [16], the system named is B16-F10. The experiment in a line: Induction of endoplasmic reticulum stress in C57BL/6J mouse B16F10 cells assessed as upregulation of GRP78 level at 0.625 ug/mL after 12 hrs by immunoblot analysis. It is filed as functional, cell-based. An outline of the steps:
as §2

The test system of experiment [17] is B16-F10. Briefly: Cytotoxicity against C57BL/6J mouse B16F10 cells after 48 hrs by SRB assay. To be noted: B16-F10, 48 h. It is filed as functional, cell-based. An outline of the steps: as §3
Experiment [18] concerns HT-29. The experiment in a line: Selectivity ratio of IC50 for human HT-29 cells to IC50 for mouse B16F10 cells. It is filed as functional.
Experiment [19] concerns B16-F10. Briefly: Induction of endoplasmic reticulum stress in C57BL/6J mouse B16F10 cells assessed as immature TRP1 level at 0.6 ug/mL after 24 hrs by immunoblot analysis. In kind it is functional, cell-based. An outline of the steps:
as §2

Experiment [20] concerns B16-F10. Briefly: Induction of endoplasmic reticulum stress in C57BL/6J mouse B16F10 cells assessed as deglycosylated TRP1 level at 0.6 ug/mL after 24 hrs by immunoblot analysis. It is filed as functional, cell-based. An outline of the steps: as §2
Experiment [21] relates to B16-F10. The experiment in a line: Cytotoxicity against C57BL/6J mouse B16F10 cells assessed as cell viability after 24 hrs by SRB assay relative to control. In kind it is functional. An outline of the steps: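 B16F10 cells (20 000/0.1 mL) were given serial concentrations (0.08–5 μg/mL) for 24 h. SRB read-out: TCA fixation, 0.4% SRB staining, acetic acid rinses, solubilisation in 10 mM Tris (pH 10.5), absorbance at 570 nm. Viability expressed relative to untreated control; triplicates in at least three experiments.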

In experiment [22] the test system is B16-F10. Briefly: Induction of autophagy in C57BL/6J mouse B16F10 cells assessed as LC32 accumulation at 0.6 ug/mL by immunoblot analysis. It is filed as functional, cell-based. An outline of the steps:
as §2

Experiment [23] deals with HaCaT. The experiment in a line: Selectivity ratio of IC50 for human HaCaT cells to IC50 for mouse B16F10 cells. It is filed as functional.

In brackets after ≈: the same amount, converted by molar mass. Activity calls are given as the source filed them. The rule behind the calls is not given here.

In the case of `C\C(=C/C=C/C(C)=C1/C(=O)C[C@H]2[C@@]3(C)CCC(=O)C(C)(C)[C@@H]3CC[C@]12C)c1ccc(C)c(=O)o1` [STELLETIN A], the “Ratio IC50” value (in the experiment with B16-F10 [1]; with HT-29 [10]; in the experiment with HaCaT [11]; in experiment [13]; in the experiment on HT-29 [18]; in the experiment with HaCaT [23]) was 10 throughout. For the same molecule, the outcome with B16-F10 [2], in the experiment on B16-F10 [6], with B16-F10 [12], in the experiment with B16-F10 [14], in the experiment on B16-F10 [15] and in the experiment on B16-F10 [16] was Active. Also, the result in the experiment on B16-F10 [19], in the experiment with B16-F10 [20] and with B16-F10 [22] was Active. Also, the result in the experiment on B16-F10 [3], with B16-F10 [7] and with B16-F10 [9] was inactive. For the same molecule, the Activity result in the experiment on B16-F10 [4] was “Dose-dependent effect”; in the experiment with B16-F10 [21] it was 70%. In addition, the concentration for half-maximal inhibition (IC50) in the experiment with B16-F10 [5] was determined as 2 µg/mL (≈ 4.32 µM); in [8], 0.8 µg/mL (≈ 1.73 µM); with B16-F10 [17] it was 0.15 µg/mL (≈ 0.324 µM).
